The record followed here is ChEMBL document CHEMBL1122096, “Narcotic antagonistic potency of bivalent ligands which contain beta-naltrexamine. Evidence for bridging between proximal recognition sites” (1982).

Common to all, as to type: functional
Experiment [1] is filed under the species Cavia porcellus. As to the kind of experiment: Tested for the narcotic antagonistic activity by measuring the ratio of the IC50 of the ethylketazocine in the presence and in the absence in guinea pig ileum at 2*10e-8M. The essentials:
(§1)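 Isolated-tissue antagonism assays: guinea pig ileum (GPI) against ethylketazocine or morphine, with antagonist at 2×10^-8 M; mouse vas deferens (MVD) against DADLE, with antagonist at 1×10^-7 M. The value is the agonist IC50 with antagonist divided by the agonist IC50 without antagonist, both measured in the same preparation, reported ± SE.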

The species named for experiment [2] is Cavia porcellus. As to the kind of experiment: Tested for the narcotic antagonistic activity by measuring the ratio of the IC50 of the morphine in the presence and in the absence in guinea pig ileum at 2*10e-8M. The essentials: as §1
Experiment [3] is filed under the species Cavia porcellus. Nature of the experiment: Partial agonist activity was determined by measuring the % maximum agonist response in guinea pig ileum at 3*10e-8 M concentration of compound.
The species entered for experiment [4] is Mus musculus. Nature of the experiment: Partial agonist activity by measuring the % maximum agonist response in mouse vas deferens at 1*10e-7 M concentration of compound.
Experiment [5] is filed under the species Mus musculus. Nature of the experiment: Tested for the narcotic antagonistic activity by measuring the ratio of the IC50 of the DADLE in the presence and in the absence in mouse vas deferens at 1*10e-7 M. The essentials: as §1
The species entered for experiment [6] is Cavia porcellus. As to the kind of experiment: Partial agonist activity was determined by measuring the % maximum agonist response in guinea pig ileum at 5*10e-7 M concentration of compound.
The species named for experiment [7] is Cavia porcellus. As to the kind of experiment: Partial agonist activity was determined by measuring the % maximum agonist response in guinea pig ileum at 1*10e-8 M concentration of compound.
The species named for experiment [8] is Cavia porcellus. As to the kind of experiment: Partial agonist activity was determined by measuring the % maximum agonist response in guinea pig ileum at 1*10e-6 M concentration of compound.
Experiment [9] is filed under the species Mus musculus. As to the kind of experiment: Partial agonist activity by measuring the % maximum agonist response in mouse vas deferens at 1*10e-6 M concentration of compound.

Turning to `Cc1ccc(S(=O)(=O)OCCOCCOCCN[C@@H]2CC[C@@]3(O)C4Cc5ccc(O)c6c5C3(CCN4CC3CC3)[C@H]2O6)cc1` (stereo not given in full), the figures for the IC50 ratio in the experiment listed under Cavia porcellus [1], in the experiment listed under Cavia porcellus [2] and in the experiment listed under Mus musculus [5] were 3.96, 3.78 and 4.29, respectively. Also, the results for the Max agonist response in the experiment listed under Cavia porcellus [3] and in the experiment filed under Mus musculus [4] were 57% and 27%, respectively.

With `Oc1ccc2c3c1O[C@H]1[C@H](NCCOCCOCCOCCOCCOCCN[C@H]4CC[C@]5(O)C6Cc7ccc(O)c8c7C5(CCN6CC5CC5)[C@@H]4O8)CC[C@@]4(O)C(C2)N(CC2CC2)CCC314`, the values for the IC50 ratio in the experiment filed under Cavia porcellus [1], in the experiment listed under Cavia porcellus [2] and in the experiment listed under Mus musculus [5] were 2.61, 5.75 and 30.67, respectively. In addition, the Max agonist response in the experiment filed under Cavia porcellus [6] was determined as 60%; in the experiment listed under Mus musculus [4] it was 26%.

For `Oc1ccc2c3c1O[C@H]1[C@H](NCCOCCOCCN[C@H]4CC[C@]5(O)C6Cc7ccc(O)c8c7C5(CCN6CC5CC5)[C@@H]4O8)CC[C@@]4(O)C(C2)N(CC2CC2)CCC314`, the IC50 ratio worked out at 16.91 in the experiment listed under Cavia porcellus [1], 3.24 in the experiment listed under Cavia porcellus [2] and 7.17 in the experiment filed under Mus musculus [5]. Also, the Max agonist response is on record as 10% in the experiment filed under Cavia porcellus [7] and 32% in the experiment listed under Mus musculus [4].

In the case of `COCCOCCOCCN[C@@H]1CC[C@@]2(O)C3Cc4ccc(O)c5c4C2(CCN3CC2CC2)[C@H]1O5` (stereo not given in full), the IC50 ratio in the experiment listed under Cavia porcellus [1] amounted to 1.63; in the experiment filed under Cavia porcellus [2], 3.45; in the experiment filed under Mus musculus [5] it was 2.09. Also, the Max agonist response is given as 67% in the experiment filed under Cavia porcellus [8] and 49% in the experiment filed under Mus musculus [9].
